Assay results gathered from unrelated publications.
Read-out: cell growth or viability

| Structure (SMILES) | cell line | technique | concentration | time | measurement | value |
| --- | --- | --- | --- | --- | --- | --- |
| CSc1ccc(-c2nc3ccccc3[nH]2)cc1 | MDA-MB-231 | MTT | – | 48 h | IC50 | 36.6 µM |
| N#CC(C(=O)Nc1cccc(C(F)(F)F)c1)=C1Sc2nc3ccc(S(=O)(=O)N4CCCC4)cc3nc2S1 | MDA-MB-231 | MTT | 25 µM | 24 h | viability | 26.5% |
| Cc1ccc2nc(-c3ccc(Cl)c(Cl)c3)n(Cc3ccccc3)c2c1 | MDA-MB-231 | MTT | – | – | IC50 | 83.2 µM |
| Oc1ccc(Nc2nc(-c3ccc(Cl)cc3)cs2)cc1 | FF2441 | MTS | – | 72 h | IC50 | > 100 µM |
| COc1cc2c(cc1OS(N)(=O)=O)CCN(Cc1cccc(OC(C)C)c1)C2 | MDA-MB-231 | WST-1 | – | 96 h | GI50 | 4.65 µM |
| COc1cccc(-c2nc3ccccc3[nH]2)c1 | MDA-MB-231 | MTT | – | 48 h | IC50 | 25.5 µM |
| COc1cc2c(cc1OS(N)(=O)=O)CCN(C(=O)c1cc(OC)c(OC)c(OC)c1)C2 | MDA-MB-231 | WST-1 | – | 96 h | GI50 | 1.72 µM |
| C[C@]12CC[C@H](O)CC1=CC[C@@H]1[C@@H]2CC[C@]2(C)C(c3cccnc3)=CC[C@@H]12 | CWR22Rv1 | MTT | – | – | GI50 | 11.5 µM |
| COc1cc2c(cc1O)CCN(Cc1cc(OC)c(OC)c(OC)c1)C2 | MDA-MB-231 | WST-1 | – | 96 h | GI50 | 0.62 µM |
| COc1cc(OC)c2c(=O)cc(-c3ccccc3Br)oc2c1-c1c(OC)cc(OC)c2c(=O)cc(-c3ccccc3Br)oc12 | HS27 | MTT | – | 24 h | IC50 | > 200 µM |
| COc1ccc(CN2CCc3cc(OS(N)(=O)=O)c(OC)cc3C2)cc1OC | MDA-MB-231 | WST-1 | – | 96 h | GI50 | 3.15 µM |
| Cc1ccc2nc(-c3ccc([N+](=O)[O-])cc3)n(Cc3ccccc3Cl)c2c1 | MDA-MB-231 | MTT | – | – | IC50 | 28.5 µM |
| COc1cc2c(cc1O)CCN(Cc1cc(OC)c(OC)cc1OC)C2 | MDA-MB-231 | WST-1 | – | 96 h | GI50 | 4.1 µM |
| COc1cccc2c1C(=O)c1c(O)c3c(c(O)c1C2=O)C[C@@](O)(C(=O)CO)C[C@@H]3O[C@H]1C[C@H](N)[C@H](O)[C@H](C)O1 | MDA-MB-231 | MTT | 50 µM | 24 h | viability | 11.8% |
| c1cncc(-c2nc3ccccc3[nH]2)c1 | MDA-MB-231 | MTT | – | 48 h | IC50 | > 100 µM |
| COc1cc(C)c(-c2c(C)cc(OC)c3c(=O)cc(-c4ccc(N(C)C)cc4)oc23)c2oc(-c3ccc(N(C)C)cc3)cc(=O)c12 | HS27 | MTT | – | 24 h | IC50 | 180 µM |
| O=C1CCCCC1=C1Sc2nc3ccc(S(=O)(=O)N4CCCC4)cc3nc2S1 | MDA-MB-231 | MTT | 25 µM | 24 h | viability | 23.4% |
| C=CC(=O)N1CCC[C@@H](n2nc(-c3ccc(Oc4ccccc4)cc3)c3c(N)ncnc32)C1 | OCI-Ly3 | ATP luminescence | – | 72 h | GI50 | 19.3 µM |
| COc1ccc(-c2cc(=O)c3c(OC)cc(OC)c(-c4c(OC)cc(OC)c5c(=O)cc(-c6ccc(OC)cc6)oc45)c3o2)cc1 | HS27 | MTT | – | 24 h | IC50 | > 200 µM |
| COc1cc2c(cc1O)CCN(Cc1cccc(O)c1)C2 | MDA-MB-231 | WST-1 | – | 96 h | GI50 | > 100 µM |
| Cc1ccc2nc(-c3ccc(Cl)cc3)[nH]c2c1 | MDA-MB-231 | MTT | – | 48 h | IC50 | 27.1 µM |
| COc1cc(OC)c2c(=O)cc(-c3ccc(N(C)C)cc3)oc2c1 | HS27 | MTT | – | 24 h | IC50 | > 200 µM |
| Oc1cccc(-c2nc3ccccc3[nH]2)c1 | MDA-MB-231 | MTT | – | 48 h | IC50 | > 100 µM |
| COc1cc2c(cc1O)CCN(Cc1ccc(OC)c(OC)c1OC)C2 | MDA-MB-231 | WST-1 | – | 96 h | GI50 | > 100 µM |
| COc1cc(OC)c2c(=O)cc(-c3ccc(C(F)(F)F)cc3)oc2c1 | HS27 | MTT | – | 24 h | IC50 | > 200 µM |
| COc1cccc2c1C(=O)c1c(O)c3c(c(O)c1C2=O)C[C@@](O)(C(=O)CO)C[C@@H]3O[C@H]1C[C@H](N)[C@H](O)[C@H](C)O1 | LLC-PK11 | neutral red | – | 48 h | IC50 | < 0.55 mg/L |
| C[C@]12CC[C@H](O)CC1=CC[C@@H]1[C@@H]2CC[C@]2(C)C(n3cnc4ccccc43)=CC[C@@H]12 | CWR22Rv1 | MTT | – | – | GI50 | 3.8 µM |
| COc1cc(OC)c2c(=O)cc(-c3ccc(Br)cc3)oc2c1 | HS27 | MTT | – | 24 h | IC50 | > 200 µM |
| CCOC(=O)C(C(C)=O)=C1Sc2nc3ccc(S(=O)(=O)N4CCCC4)cc3nc2S1 | MDA-MB-231 | MTT | 25 µM | 24 h | viability | 13.8% |
| Fc1ccc(-c2nc3ccccc3[nH]2)cc1 | MDA-MB-231 | MTT | – | 48 h | IC50 | > 100 µM |
